High-throughput results (PubChem BioAssay)
Cl transport mod: KCC2 cotransporter modulators, thallium flux, primary screen, cell-based, HEK293 KCC2, FluoZin-2 fluorescence, MLSMR; hit rate 2.2% among 190,000; B-score of Tl+ flux slope (higher = more flux/activation; lower = inhibition) at 10 µM; AID 1456, 2008; Solute carrier family 12 member 5 (Homo sapiens), Q9H2X9; KCC2 cells, thallium flux FluoZin-2 fluorescence;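 active = thallium flux slope and its plate-corrected score both differing from the plate sample mean at a set confidence after two filtering rounds, in either direction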;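 note: slope of fluorescence scaled to starting intensity during 10 to 20 s after thallium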
Rad51 HR inh: human RAD51 strand exchange inhibitors, primary screen, biochemical, fluorescence. DNA repair protein RAD51 homolog 1 (Homo sapiens), Q06609. hit rate 0.085% among 200,000. hRad51 DNA strand exchange, fluorescence dequenching. inhibition, % at 10 µM. AID 1385, 2008;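 active = inhibition above 40% at the single screening dose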;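 note: 0% = DMSO control wells and 100% = blanks with heterologous ssDNA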
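Material: hRad51 filaments on single-stranded DNA; Reagent: Donor/quencher-labelled 47-bp dsDNA substrate; Compound: 10 µM final, single point; Schedule: 37 °C 15-min filament assembly, 30-min compound preincubation, 15-min exchange; Technique: FRET fluorescence, excitation 485 nm, emission 520 nm; Benchmarks: control wells and blank wells on each plate.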
PKD1 kinase inh: inhibitors of human PKD1 kinase, biochemical, fluorescence polarization; PKD1 kinase fluorescence polarization assay; inhibition, % (test concentration not listed); hit rate 0.056% among 200,000; in the data active = inhibition above about 50%
ROMK primary: ROMK potassium channel modulators, primary screen, cell-based, thallium flux, MLSMR library; hit rate 2% among 130,000; Tet-inducible ROMK, thallium flux fluorescence; actives lie on both sides; AID 1918, 2009; B-score at 10 µM; ATP-sensitive inward rectifier potassium channel 1 (Homo sapiens), P48048;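 active = signal ratio slope over the read window, or its plate-corrected B-score, at least 3 SD from the plate mean, either direction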;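 note: B-score of the F/F0 ratio slope over 7 to 12 s after thallium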
Target sequence (P48048 whole entry, looked up): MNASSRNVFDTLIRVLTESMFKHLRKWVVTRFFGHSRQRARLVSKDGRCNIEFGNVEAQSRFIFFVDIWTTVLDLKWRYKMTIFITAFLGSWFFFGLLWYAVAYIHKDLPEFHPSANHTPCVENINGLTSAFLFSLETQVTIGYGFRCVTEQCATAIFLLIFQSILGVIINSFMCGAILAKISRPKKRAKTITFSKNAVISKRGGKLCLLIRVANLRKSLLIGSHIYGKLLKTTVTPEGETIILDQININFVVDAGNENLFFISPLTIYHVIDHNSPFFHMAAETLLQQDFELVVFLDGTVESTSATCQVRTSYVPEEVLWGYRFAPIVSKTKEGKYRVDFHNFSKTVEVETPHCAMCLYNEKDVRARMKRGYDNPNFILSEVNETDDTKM
KCC2 sec1: KCC2 modulators in sodium-free buffer, confirmation, cell-based, HEK293 KCC2, thallium flux, secondary assay; shares compounds with Cl transport mod; FluoZin2 fluorescence; stronger effect = higher value; normalised thallium flux (F/F0 slope) at 10 µM; hit rate 15% among 3,700; AID 1713, 2009;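 active = thallium flux slope above the same plate's solvent-only control mean plus 3 SD; inconclusive = the two replicate wells disagree; inactive = no significant difference from solvent-only control wells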
KCC2 bumet counter: thallium flux persisting under bumetanide in KCC2 cells, confirmation, counter-screen for KCC2 modulator project, cell-based, HEK293 KCC2, FluoZin2, secondary assay 3. shares compounds with Cl transport mod. HEK293-KCC2 + bumetanide/ouabain; stronger effect = higher value. normalized thallium flux at 10 µM. hit rate 49% among 3,700. AID 1714, 2009;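 active = thallium entry rate above the same plate's blocked-transporter control wells by more than 3 SD; inconclusive = the two repeat wells disagree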;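 note: raw slope of fluorescence over initial fluorescence between 10 and 20 s after thallium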
KCC2 sec2: KCC2 modulators without ouabain present, confirmation, cell-based, HEK293 KCC2, thallium flux, FluoZin2, secondary assay 2; normalized thallium flux at 10 µM; shares compounds with Cl transport mod; thallium flux FluoZin2 fluorescence; actives lie on both sides; F/F0 rise rate, 10–20 s post-thallium; hit rate 23% among 3,700;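 active = thallium flux slope more than 3 SD above or below the plate's solvent-only control mean, mostly below; inconclusive = the two repeat wells disagreed; inactive = no significant shift from solvent-only controls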;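 note: raw slope with 0.1% DMSO as baseline and bumetanide as block control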
HEK counter1: thallium flux modulation in parental HEK cells, confirmation, counter-screen for KCC2 modulator project, cell-based, counterscreen 1. shares compounds with Cl transport mod. HEK293 parental cells, thallium flux FluoZin2, ouabain; baseline-ratio fluorescence slope, 10–20 s after thallium. thallium flux rate (normalised fluorescence) at 10 µM. hit rate 46% among 3,700. AID 1716, 2009;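 active = thallium flux rate significantly above the same plate's solvent-only control wells, beyond their mean plus 3 SD; inconclusive = the two replicate wells gave conflicting results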
KCC2 retest ouab: KCC2 inhibitors and activators, ouabain retest, confirmation, HEK-KCC2 cells; shares compounds with Cl transport mod; hit rate 48% among 3,700; raw Tl+ flux slope (below DMSO = inhibition, above = activation) at 10 µM; AID 1717, 2009; HEK293-KCC2, thallium flux FluoZin2 fluorescence; bidirectional: low = inhibitor, high = activator;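 active = thallium flux slope beyond 3 SD from same-plate DMSO control mean in most replicates, usually higher, sometimes lower; inconclusive = repeat tests gave conflicting results; inactive = no significant difference from controls in most replicates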;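 note: slope of initial-normalized fluorescence between seconds 10 and 20 after thallium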
HEK counter2: native HEK Tl+ uptake effects, second counter-screen – HEK cells, counterscreen 2, counter-screen for KCC2 modulator project, confirmation; shares compounds with Cl transport mod; HEK293 parental, thallium flux FluoZin-2 fluorescence slope; thallium flux slope at 10 µM; hit rate 33% among 3,700; AID 1718, 2009;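 active = thallium flux slope above the same plate's solvent-control mean plus 3 SD in both duplicate wells; inconclusive = duplicate wells that disagreed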;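 note: run without ouabain in cells lacking the KCC2 cotransporter; slope of fluorescence scaled to its starting value between 10 and 20 s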
The depositor's hits bear a star; ? = inconclusive; · = not tested or not shown. Compounds with a hit are over-represented: about 3% of the library has one in this group of screens.

SMILES | Cl transport mod | Rad51 HR inh | PKD1 kinase inh | ROMK primary | KCC2 sec1 | KCC2 bumet counter | KCC2 sec2 | HEK counter1 | KCC2 retest ouab | HEK counter2
CCOC(=O)c1ccc(CNC(=O)CCC(=O)O)cc1 | · | 5.8 | 8.8 | -0.237 | 0.0101 | 0.00514 | 0.0344 | 0.00704 | 0.0221 | 0.0101
Cn1cc(S(=O)(=O)N2CCc3ccccc3C2)c(=O)n(C)c1=O | -3.45* | 2.4 | -3.6 | · | 0.0103 | ? | 0.0325 | 0.00779 | 0.0217 | 0.0105
COc1cccc(N2CCN(S(=O)(=O)c3ccc4nc(-c5ccccc5)[nH]c4c3)CC2)c1 | 9.13* | -2.3 | 0.9 | 1.28 | 0.00867 | 0.00507 | 0.0307 | 0.00778 | 0.019 | 0.0101
CC(/C=C/c1ccccc1)=N\NC(N)=S | 1.88 | 0.7 | -9.7 | -0.413 | · | · | · | · | · | ·
c1ccc(-c2cn3nc4c(nc3n2)CCCC4)cc1 | -4.51* | -11.9 | 16.9 | -2.38 | 0.00758 | 0.00503 | 0.0257* | ? | 0.0163* | 0.00813*
CSc1ncc(Cl)c(C(=O)C(C#N)c2nc3c(C)cc(C)cc3c(=O)[nH]2)n1 (stereo not given) | 5.05* | 14.5 | 4.6 | -0.137 | 0.007 | 0.0192* | 0.0338 | 0.0163* | ? | 0.0152*
CC(C)C(=O)N1CCN(c2ccccc2NC(=S)NC(=O)c2cccs2)CC1 | 2.8 | 6.4 | 5.8 | -0.508 | 0.00633 | 0.00859* | 0.0279 | 0.0091* | 0.0186 | ?
C/C(=N\NC(=O)c1cccnc1)c1cc2ccccc2o1 | 8.51* | -1.9 | -4.3 | 1.13 | 0.00772 | 0.027* | 0.0324 | 0.0122* | ? | ?
CCOC(=O)C1=C(O)/C(=C/c2cn(CC(=O)N3CCCC3)c3ccccc23)SC1=Nc1ccccc1 | -0.943 | -22.4 | 5.5 | 0.52 | · | · | · | · | · | ·
Cc1ccc(C(=O)NNc2c3ccccc3nc3ccccc23)cc1 | -1.33 | 0.4 | · | · | · | · | · | · | · | ·
CC(=O)c1ccc(C(=O)Nc2nnc(-c3ccc(Cl)cc3)o2)cc1 | 22.1* | -0.4 | · | · | 0.0219* | 0.0904* | ? | 0.0452* | 0.0497* | 0.0158*
O=C(N/N=C/c1ccc(-c2cccc(C(F)(F)F)c2)o1)c1ccccc1O | 4.77* | 4.5 | -1.2 | -0.812 | 0.00689 | 0.0287* | 0.0326 | 0.0156* | ? | 0.0191*
Cc1ccc(-c2csc(N/N=C/c3ccco3)n2)cc1 | -4.18 | -10.8 | -4.3 | · | · | · | · | · | · | ·
COc1ccccc1/C=c1\sc2nc(-c3cccs3)nn2c1=O | -0.00837 | · | -5.2 | · | · | · | · | · | · | ·
O=C(NCc1ccccc1Cl)c1cc([N+](=O)[O-])ccc1Cl | -1.09 | · | -1.5 | -0.203 | · | · | · | · | · | ·
CCn1c(CNc2ccc(Cl)cc2)nnc1SCC#N | -0.173 | -7.2 | 5.6 | -0.123 | · | · | · | · | · | ·
O=c1[nH]c(CSc2ncnc3sc(-c4ccccc4)cc23)nc2ccccc12 | 27* | 13.7 | · | · | 0.0069 | 0.0244* | 0.0314 | 0.021* | 0.0315* | 0.0137*
Cc1ccc(-c2csc(NC(=S)NC(=O)c3ccco3)n2)cc1 | 32.3* | -29.6 | 6.0 | 0.774 | 0.0157* | 0.0469* | 0.0319 | 0.0279* | 0.0394* | 0.0132*
